Seven compounds from ChEMBL document CHEMBL4673342, “Lipid-Lowering Activities of Cucurbitacins Isolated from Trichosanthes cucumeroides and Their Synthetic Derivatives” (2020) can be followed below.

SMILES strings stand for the structures. The source made the active and inactive calls. The calls are words filed in the database; no cut-off is given here.

A short description of assay [1]: Induction of […] uptake in human HepG2 cells assessed as fold change at 5 uM by DIL probe based fluorescence assay. Type of assay: functional. An outline of the steps: (§1)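 HepG2 cells (passages 4–11) in DMEM/10% FBS were treated with DMSO or compound at 5 µM, then given DiI-labelled human plasma LDL (20 µg/mL) for 3 h at 37 °C in the dark. After ice-cold PBS/0.4% albumin rinses, cell-bound dye was extracted with isopropanol and fluorescence read at 520–578 nm. Uptake rate is relative to DMSO. Positive control nagilactone B at 5 µM; n = 3.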

Assay [2] deals with HepG2. The experiment in a line: Upregulation of LDLR protein expression in human HepG2 cells by Western blot analysis. Type of assay: functional, cell-based. The note with it: dose 1-20 µM. An outline of the steps: (§2)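 HepG2 cells were cultured 12 h, then held a further 24 h in medium with 2% LPDS. Cells were treated with compound across a concentration range, lysed with protease/phosphatase inhibitors, and 30 µg protein was run on 8% SDS-PAGE and blotted to PVDF. Membranes were blocked in 5% milk and probed overnight at 4 °C for LDLR or PCSK9. Mean ± SEM, n ≥ 5.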
(Immunoblotting shows a protein as a band on a membrane.)

In assay [3] the test system is HepG2. Briefly: Down regulation of PCSK9 protein expression in human HepG2 cells by Western blot analysis. Particulars: dose 1-20 µM. Type of assay: functional, cell-based. A digest of the protocol:
as §2

For assay [4], the system named is HepG2. Briefly: Induction of […] uptake in human HepG2 cells at 5 uM by DIL probe based fluorescence assay. It counts as functional, cell-based. An outline of the steps:
as §1

For `CC(C)c1oc(=O)cc2c1[C@@H](O)[C@H]1OC(=O)[C@@]3(C)C[C@@H](O)[C@@H](O)[C@@]2(C)C13` (stereo not given in full), the “fold change (FC)” value in assay [1] was 2.07.

For the compound `CC(=O)OC(C)(C)/C=C/C(=O)[C@](C)(O)[C@H]1[C@H](O)C[C@@]2(C)[C@@H]3[C@@H](O)C=C4[C@@H](CC(=O)[C@@H](O)C4(C)C)[C@]3(C)C(=O)C[C@]12C`, the Activity entry in the assay with HepG2 [2] and with HepG2 [3] was “Dose-dependent effect” each time. With `CCC(=O)O[C@H]1C[C@@H]2C(=CC[C@@H]3[C@@]2(C)C(=O)C[C@]2(C)[C@@H]([C@@](C)(O)C(=O)CCC(C)(C)OC(C)=O)[C@H](OC(=O)CC)C[C@@]32C)C(C)(C)C1=O`, in the assay on HepG2 [4], the result was inactive. `CC1(C)C(=O)[C@@H](O)C[C@@H]2C1=C[C@H](O)[C@@H]1[C@@]2(C)C(=O)C[C@]2(C)[C@@H](C=O)[C@H](O)C[C@@]12C`: the result with HepG2 [4] was Active. On to `CC(=O)OC(C)(C)/C=C/C(=O)[C@](C)(O)[C@H]1[C@H](O)C[C@@]2(C)[C@@H]3[C@@H](O)C=C4[C@@H](C[C@H](O)C(=O)C4(C)C)[C@]3(C)C(=O)C[C@]12C`, for which, in the assay on HepG2 [4], the outcome was Active. Take `CC(=O)[C@H]1[C@H](O)C[C@@]2(C)[C@@H]3CC=C4[C@@H](CC(=O)[C@@H](O)C4(C)C)[C@]3(C)C(=O)C[C@]12C`: the “fold change (FC)” value in assay [1] was 2.53. The Activity result in the assay with HepG2 [2] and in the assay with HepG2 [3] was “Dose-dependent effect” in each case. In the case of `CC(C)(O)/C=C/C(=O)[C@](C)(O)[C@H]1[C@H](O)C[C@@]2(C)[C@@H]3CC=C4[C@@H](C[C@H](O)[C@@H](O)C4(C)C)[C@]3(C)C(=O)C[C@]12C`, the outcome in the assay on HepG2 [4] was Active.
